Measured values from different studies.
Each line is one published result; the experiments were not run side by side.
Target: Serine/threonine-protein kinase D3 (PRKD3, Homo sapiens, UniProt O94806)
Sequence (O94806 1-890, as in one of the studies): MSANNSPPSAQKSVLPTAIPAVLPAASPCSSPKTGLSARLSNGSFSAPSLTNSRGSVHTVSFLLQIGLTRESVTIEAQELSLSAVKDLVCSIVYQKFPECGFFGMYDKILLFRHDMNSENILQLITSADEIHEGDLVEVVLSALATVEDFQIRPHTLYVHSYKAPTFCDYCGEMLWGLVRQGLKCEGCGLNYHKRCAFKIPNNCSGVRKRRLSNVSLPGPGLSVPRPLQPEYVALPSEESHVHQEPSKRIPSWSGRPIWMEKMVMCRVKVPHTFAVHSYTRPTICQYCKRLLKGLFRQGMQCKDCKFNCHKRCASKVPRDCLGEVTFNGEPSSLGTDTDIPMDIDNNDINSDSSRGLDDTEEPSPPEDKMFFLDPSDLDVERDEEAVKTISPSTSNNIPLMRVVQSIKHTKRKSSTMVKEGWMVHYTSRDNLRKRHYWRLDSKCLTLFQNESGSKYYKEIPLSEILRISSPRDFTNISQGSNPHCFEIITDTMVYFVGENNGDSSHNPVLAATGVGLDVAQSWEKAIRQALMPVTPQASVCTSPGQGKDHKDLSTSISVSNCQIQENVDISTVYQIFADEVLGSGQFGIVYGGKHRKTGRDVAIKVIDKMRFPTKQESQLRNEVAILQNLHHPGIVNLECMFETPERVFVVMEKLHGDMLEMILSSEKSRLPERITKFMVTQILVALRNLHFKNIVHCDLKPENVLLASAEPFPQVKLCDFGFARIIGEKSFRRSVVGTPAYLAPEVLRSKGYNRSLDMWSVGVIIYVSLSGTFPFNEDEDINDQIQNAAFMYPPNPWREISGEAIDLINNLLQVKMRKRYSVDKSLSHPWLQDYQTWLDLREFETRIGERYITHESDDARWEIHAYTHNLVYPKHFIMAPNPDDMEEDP

COc1cc2ncnc(Nc3ccc(F)c(Cl)c3)c2cc1OCCCN1CCOCC1
remaining signal (cell-free assay; 0.5 µM): 76.3%

COc1cc2ncnc(Nc3ccc(Oc4ccccc4)c(C)c3C)c2cc1OC
inhibition (enzyme activity, inhibitor; 1 µM): 8%

CC(C)(C)c1nc(-c2cccc(NS(=O)(=O)c3c(F)cccc3F)c2F)c(-c2ccnc(N)n2)s1
remaining activity (enzyme activity, inhibitor, radiometric; 1 µM): 100%

CNC(=O)Nc1ccc2c(c1)CC[C@@]21OC(=O)N(CC(=O)N(Cc2ccc(F)cc2)[C@@H](C)C(F)(F)F)C1=O
remaining binding (cell-free assay, competition with immobilised ligand; 1 µM): 100%

Cn1c2c(Cl)c(Cl)ccc2c2cc(N)[nH]c(=O)c21
ΔTm (thermal stability, DSF; 10 µM): 1 °C

O=C(NCc1ncc(C(F)(F)F)cc1Cl)c1ccc2c(c1)C1(CCS(=O)(=O)CC1)[C@H](C1CC1)N2S(=O)(=O)c1ccc(F)cc1
remaining binding (cell-free assay, competition with immobilised ligand; 1 µM): 100%

O=C1NC(=O)c2cc(Nc3ccc(F)cc3)c(Nc3ccc(F)cc3)cc21
remaining signal (cell-free assay; 0.5 µM): 96.7%

CC(C)CC(=O)N1CCc2nc(-c3ccc(Br)cc3)nc(N(C)Cc3ccccc3)c2C1
remaining binding (cell-free assay, competition with immobilised ligand; 0.1 µM): 100%

Nc1ncnc2occ(-c3ccc(NC(=O)Nc4cc(C(F)(F)F)ccc4F)cc3)c12
remaining signal (cell-free assay, inhibitor; 20 µM): 42%

CC(C)(O)[C@H]1CC[C@H](Nc2ccc3ncc(-c4cccc(C(F)(F)F)c4)n3n2)CC1
remaining activity (enzyme activity, inhibitor; 1 µM): 91.2%

CCOc1cc(-c2nncn2C)ccc1Nc1ncc2cc(C)nc(NCC(C)(C)C)c2n1
inhibition (enzyme activity, inhibitor, FRET; 1 µM): < 15%

O=C(Nc1cnn(-c2csc(C(=O)NC3COC3)c2)c1)Nc1c(F)cccc1Cl
remaining activity (enzyme activity, inhibitor; 5 µM): 105%

CN(C)CC#Cc1ccc(OCCCc2sc(N3CCc4cccc(C(=O)Nc5nc6ccccc6s5)c4C3)nc2C(=O)O)c(F)c1
remaining binding (cell-free assay, competition with immobilised ligand; 1 µM): 93%

CC/C(=N\NC(=O)NCc1cccc(O)c1)c1ccc(O)c(C)c1O
inhibition (enzyme activity, inhibitor; 0.1 µM): 2.2%

CCCCNc1ncc2c(-c3ccc(F)cc3)nn(C[C@H]3CC[C@H](N)CC3)c2n1
inhibition (target engagement in cells, inhibitor, chemoproteomics; 20 mM): 48.7%

CNc1cc(Oc2cc(C(=O)Nc3cc(N4CCN(C)CC4)cc(C(F)(F)F)c3)ccc2C)ncn1
inhibition (target engagement in cells, inhibitor, chemoproteomics; Huh-7; 1 µM): -19.8%

COc1cc(Nc2c(C#N)cnc3cc(OCCCN4CCN(C)CC4)c(OC)cc23)c(Cl)cc1Cl
remaining signal (cell-free assay; 0.5 µM): 42.2%

O=C(Nc1ccc(Oc2ccc(F)cc2)cc1)N1CCc2ncccc2[C@H]1c1ccc(F)cc1
remaining binding (cell-free assay, competition with immobilised ligand; 1 µM): 98%

Cn1c2c(c3ccc(Cl)c(Cl)c31)C(C#N)C1(CCNCC1)NC2=O (racemic)
ΔTm (thermal stability, DSF; 10 µM): 2.9 °C

Cc1nc(N2CC[C@@H](O)C2)ncc1-c1cc(C(F)(F)F)cc2[nH]ncc12
remaining binding (binding, competition with immobilised ligand; 1 µM): 100%

N#CC1c2c([nH]c3c(Cl)c(Cl)ccc23)C(=O)NC12CCCCC2 (racemic)
ΔTm (thermal stability, DSF; 10 µM): 0.9 °C

CCCCN(CCCC)C(=O)CN1C[C@@H](c2cc(OC)c3c(c2)OCO3)[C@H](C(=O)O)[C@H]1CC(C)(C)CCC
remaining binding (cell-free assay, competition with immobilised ligand; 1 µM): 100%

CC1(C)NC(=O)c2[nH]c3c(Cl)c(Cl)ccc3c2C1C#N (centres unmarked)
ΔTm (thermal stability, DSF; 10 µM): 0.8 °C
